Assay results from ChEMBL document CHEMBL4190213, “Naphthoquinones of Sinningia reitzii and Anti-inflammatory/Antinociceptive Activities of 8-Hydroxydehydrodunnione” (J Nat Prod, 2017).
Calls of active or inactive are those of the source.

Key:
Mus musculus [1] = assay: Antinociceptive activity in carrageenan-induced Swiss mouse model of mechanical hyperalgesia administered as intraplantar injection pretreated for 15 mins followed by carrageenan challenge after 3 hrs by Von Frey filament assay; type: functional, organism-based
Summary of the method: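 Male Swiss mice were acclimatized 1 h on a wire mesh platform and given a basal von Frey up-and-down test (six measurements, 50% withdrawal threshold). Intraplantar treatment followed, 5−50 pg into the right paw, vehicle 0.1% Tween 20 in saline, 20 μL. After 15 min, carrageenan 300 μg/paw in 20 μL went into the right hindpaw. The threshold was remeasured at 3 h; mean ± SEM, 5−8 animals.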

Mus musculus [2] = assay: Antinociceptive activity in dibutyryl cyclic AMP-induced Swiss mouse model of mechanical hyperalgesia at 15 pg/paw administered as intraplantar injection pretreated for 15 mins followed by dibutyryl cyclic AMP challenge after 3 hrs by Von Frey filament assay; type: functional, organism-based
Summary of the method: (§1)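 Male Swiss mice received intraplantar pretreatment, vehicle 20 μL of 0.1% Tween 20. After 15 min the right paw was injected with PGE2 (100 ng/paw), dopamine (3 μg/paw) or dbcAMP (5 μg/paw). The 50% mechanical withdrawal threshold was measured by von Frey filaments, up-and-down method, before injection and 3 h after the stimulus; mean ± SEM, 5−8 animals.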

Mus musculus [3] = assay: Toxicity in Swiss mouse assessed as motor impairment at 15 pg/paw administered as intraplantar injection incubated for 3 hrs measured for 180 secs by rotarod test; type: organism-based; conditions: in vivo, other
Summary of the method: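 Male Swiss mice were preselected for staying at least 60 s on a Rotarod at 22 rpm (one of three trials). They received intraplantar treatment (vehicle 20 μL of 0.1% Tween 20) and were tested on the Rotarod 3 h later for 180 s; mean ± SEM, n = 6.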

Mus musculus [4] = assay: Antinociceptive activity in dopamine-induced Swiss mouse model of mechanical hyperalgesia at 15 pg/paw administered as intraplantar injection pretreated for 15 mins followed by dopamine challenge after 3 hrs by Von Frey filament assay; type: functional, organism-based; summary of the method: as §1
Mus musculus [5] = assay: Antiinflammatory activity in Swiss mouse assessed as inhibition of carrageenan-induced paw edema administered as intraplantar injection pretreated for 1 hr followed by carrageenan challenge measured after 1 to 4 hrs; type: functional, organism-based
Summary of the method: (§2)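 Male Swiss mice, 25−35 g, given an intraplantar pretreatment in 0.1% Tween 20 vehicle. The right hind paw then received carrageenan, 300 μg in 50 μL sterile 0.9% saline, given subcutaneously; the contralateral paw received saline only. Paw thickness was read by digital micrometer 1 h before and 1, 2 and 4 h after carrageenan. The result is the thickness difference in μm; mean ± SEM, 5−8 animals.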

Mus musculus [6] = species: Mus musculus; assay: Antinociceptive activity in Swiss mouse assessed as increase in thermal-stimulus induced paw withdrawal or licking latency at 15 pg/paw after 3 hrs by hot plate method; type: functional, organism-based
Summary of the method: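 Male Swiss mice were preselected for a basal latency of 7−15 s on a 55 °C metal platform. They then received intraplantar treatment (vehicle 20 μL of 0.1% Tween 20) and were re-exposed at 3 h. The end point was paw withdrawal or licking, cutoff 30 s. Data are %MPE = (post − basal)/(cutoff − basal) × 100; mean ± SEM, n = 6.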

Mus musculus [7] = assay: Antinociceptive activity in PGE2-induced Swiss mouse model of mechanical hyperalgesia at 15 pg/paw administered as intraplantar injection pretreated for 15 mins followed by PGE2 challenge after 3 hrs by Von Frey filament assay; type: functional, organism-based; summary of the method: as §1
Mus musculus [8] = assay: Antiinflammatory activity in Swiss mouse assessed as inhibition of carrageenan-induced paw edema 30 ng/paw administered as intraplantar injection pretreated for 1 hr followed by carrageenan challenge measured after 1 to 4 hrs; type: functional, organism-based; summary of the method: as §2
Mus musculus [9] = assay: Antinociceptive activity in PGE2-induced Swiss mouse model of mechanical hyperalgesia at 320 ng/paw administered as intraplantar injection pretreated for 15 mins followed by PGE2 challenge after 3 hrs by Von Frey filament assay; type: functional, organism-based; summary of the method: as §1
Mus musculus [10] = assay: Antinociceptive activity in dopamine-induced Swiss mouse model of mechanical hyperalgesia at 320 ng/paw administered as intraplantar injection pretreated for 15 mins followed by dopamine challenge after 3 hrs by Von Frey filament assay; type: functional, organism-based; summary of the method: as §1
Mus musculus [11] = assay: Antinociceptive activity in dibutyryl cyclic AMP-induced Swiss mouse model of mechanical hyperalgesia at 320 ng/paw administered as intraplantar injection pretreated for 15 mins followed by dibutyryl cyclic AMP challenge after 3 hrs by Von Frey filament assay; type: functional, organism-based; summary of the method: as §1
Mus musculus [12] = assay: Toxicity in Swiss mouse assessed as motor impairment at 5 mg/kg, sc incubated for 15 mins measured for 180 secs by rotarod test; type: organism-based; conditions: in vivo, 0.05 h
Summary of the method: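 Male Swiss mice (25−35 g) were preselected for staying at least 60 s on a Rotarod at 22 rpm (one of three trials). Diazepam was given at 5.0 mg/kg s.c. as the positive control. Local intraplantar treatments (15 pg/paw, or 20 μL vehicle of 0.1% Tween 20) were tested 3 h later. The Rotarod task lasted 180 s, n = 6.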

With `C=C1OC2=C(C(=O)C(=O)c3c(O)cccc32)C1(C)C` as the molecule, how does the Activity (Mus musculus [1]) read?
Its Activity is “Dose-dependent effect”.

And the Activity (Mus musculus [2])?
The Activity was “inactive”.

And the Activity (Mus musculus [3])?
Its Activity is “Non-Toxic”.

What about the Activity (Mus musculus [4]) of the same molecule?
The Activity was “Active”.

And the inhibition (Mus musculus [5])?
Its inhibition is “Dose-dependent effect”.

What about the Activity (Mus musculus [6]) of the same molecule?
The Activity was “inactive”.

What about the Activity (Mus musculus [7]) of the same molecule?
Its Activity is “Active”.

How did the inhibition (Mus musculus [8]) turn out when `C[C@@H]1C[C@H]2[C@@H]3CCC4=CC(=O)C=C[C@]4(C)[C@@]3(F)[C@@H](O)C[C@]2(C)[C@@]1(O)C(=O)CO` was run?
Its inhibition is “Active”.

How did the Activity (Mus musculus [9]) turn out when `Cc1c(N(C)CS(=O)(=O)O)c(=O)n(-c2ccccc2)n1C` was run?
Its Activity is “Active”.

And the Activity (Mus musculus [10])?
Its Activity is “Active”.

What about the Activity (Mus musculus [11]) of the same molecule?
Its Activity is “Active”.

With `CN1C(=O)CN=C(c2ccccc2)c2cc(Cl)ccc21` [DIAZEPAM] as the molecule, how does the Activity (Mus musculus [12]) read?
The Activity was “Toxic”.
